Compounds with a hit are over-represented: about 2.4% of the library has one in this group of screens.
NPY Y2 blocker: NPY-Y2 receptor antagonists, primary screen, cell-based | Neuropeptide Y receptor type 2 (Homo sapiens), P49146 | actives 0.99% (n = 140,000) | inhibition, % at 2.7 µM | NPY-Y2 expressing cells, antagonist mode; in the data active = inhibition above about 17%;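 note: 0% = vehicle with agonist challenge and 100% = reference antagonist with challenge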
NPY-Y2 PAM-ag: NPY-Y2 potentiators or agonists, primary screen, cell-based | Neuropeptide Y receptor type 2 (Homo sapiens), P49146 | cells expressing NPY-Y2, potentiator/agonist read-out | activation, % at 3.6 µM | actives 0.45% (n = 220,000) | AID 1359, 2008; in the data active = activation above about 27%;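 note: cells stimulated with NPY near EC25 plus isoproterenol at EC100; 0% = vehicle plus submaximal agonist and 100% = vehicle plus saturating agonist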
S1P4 antag: S1P4 receptor antagonists, primary screen, cell-based; Sphingosine 1-phosphate receptor 4 (Homo sapiens), O95977; actives 0.26% (n = 220,000); inhibition, % at 4.98 µM; S1P4-expressing cells, antagonist mode, reporter read-out; AID 1510, 2009; in the data active = inhibition above about 29%;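 note: 0% = wells stimulated with agonist and 100% = vehicle wells without agonist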
Target sequence (O95977 whole entry, looked up): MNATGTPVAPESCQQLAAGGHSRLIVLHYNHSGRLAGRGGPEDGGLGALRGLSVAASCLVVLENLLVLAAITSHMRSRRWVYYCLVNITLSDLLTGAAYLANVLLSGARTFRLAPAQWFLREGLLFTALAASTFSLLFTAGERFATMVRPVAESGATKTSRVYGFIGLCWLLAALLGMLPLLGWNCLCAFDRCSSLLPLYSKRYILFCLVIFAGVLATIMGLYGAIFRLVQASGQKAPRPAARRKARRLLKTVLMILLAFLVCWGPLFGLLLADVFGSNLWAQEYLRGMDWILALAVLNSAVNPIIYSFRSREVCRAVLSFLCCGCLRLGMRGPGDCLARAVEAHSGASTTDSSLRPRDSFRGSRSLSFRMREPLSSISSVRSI
NPY-Y1 PAM-ag: NPY-Y1 receptor potentiators or agonists, primary screen, cell-based; Neuropeptide Y receptor type 1 (Homo sapiens), P25929; NPY-Y1 expressing cells, potentiator/agonist activation; activation, % at 3.6 µM; actives 0.37% (n = 220,000); AID 1304, 2008; in the data active = activation above about 33%, passing the limit was not always enough;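 note: cells stimulated with NPY at EC10 then isoproterenol at EC100; 0% = low agonist plus stimulus and 100% = saturating agonist plus stimulus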
Target sequence (P25929 whole entry, looked up): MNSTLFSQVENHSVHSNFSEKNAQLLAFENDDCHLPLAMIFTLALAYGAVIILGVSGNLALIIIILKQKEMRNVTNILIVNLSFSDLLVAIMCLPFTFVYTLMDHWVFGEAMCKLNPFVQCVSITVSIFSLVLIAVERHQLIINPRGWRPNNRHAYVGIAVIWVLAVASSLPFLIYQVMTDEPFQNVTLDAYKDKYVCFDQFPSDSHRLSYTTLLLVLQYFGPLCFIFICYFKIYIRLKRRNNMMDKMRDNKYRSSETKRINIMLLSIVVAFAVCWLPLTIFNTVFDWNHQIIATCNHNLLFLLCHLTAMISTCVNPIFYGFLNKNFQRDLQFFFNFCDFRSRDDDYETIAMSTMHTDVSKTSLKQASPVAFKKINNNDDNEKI
NPY-Y1 antag: NPY-Y1 receptor antagonists, primary screen, cell-based. Neuropeptide Y receptor type 1 (Homo sapiens), P25929. HEK293-CNG Y1 cells, membrane potential fluorescence; NPY at EC95, then isoproterenol. inhibition, % at 3.6 µM. actives 1% (n = 200,000);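 active = inhibition above the campaign mean inhibition of all tested compounds plus 3 SD, cut at about 20% in these data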;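 note: 0% = DMSO wells given NPY plus isoproterenol and 100% = isoproterenol alone without NPY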
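Material: HEK293 Y1/CNG channel cell line; also added: NPY (25 nM), isoproterenol (1 µM), Ro 20-1724 (25 µM); doses: one concentration, 3.6 µM, in 0.4% DMSO; schedule: compound incubation 1 h at room temperature, readout 45 min post-stimulation; technique: membrane potential fluorescence; measure: fluorescence ratio normalized to % inhibition between controls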
S1P4 agonist: S1P4 receptor agonists, primary screen, cell-based | Sphingosine 1-phosphate receptor 4 (Homo sapiens), O95977 | S1P4-expressing cell line, agonist reporter assay | activation, % at 4.98 µM | actives 0.35% (n = 220,000); in the data active = activation above about 11%;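 note: 0% = DMSO vehicle and 100% = reference agonist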
NPY-Y2 pot conf: NPY-Y2 potentiators or agonists, confirmation, cell-based. shares compounds with NPY-Y2 PAM-ag. cell-based NPY-Y2 potentiator/agonist assay. activation, % at 3.6 µM. actives 20% (n = 450). AID 1539, 2009; in the data active = activation above about 33%
NPY-Y1 potentiator: NPY-Y1 potentiators or agonists, counter-screen for NPY-Y2 potentiator project, cell-based, fluorescence; shares compounds with NPY-Y2 PAM-ag; Y1 HEK293-CNG cells, membrane potential fluorescence; activation, % at 3.6 µM; actives 20% (n = 450); AID 1651, 2009; in the data active = activation above about 45%;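 note: cells stimulated with submaximal NPY then isoproterenol with phosphodiesterase inhibitor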
NPY-Y1 agonist 2: NPY-Y1 direct agonists, selectivity assay for NPY-Y2 potentiator project, cell-based, fluorescence; HEK293 Y1-CNGC, membrane potential fluorescence, agonism; shares compounds with NPY-Y2 PAM-ag; AID 1702, 2009; actives 37% (n = 450); activation, % at 3.6 µM;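 active = activation above the mean of DMSO-only control wells plus 3 SD, cut at about 18% in these data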;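 note: cells stimulated with 1 µM isoproterenol plus the PDE inhibitor Ro 20-1724; 0% = isoproterenol with DMSO and no NPY and 100% = 40 nM NPY; Y1 agonists lower the membrane potential dye signal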
CNGC inh: CNGC cAMP sensor activity inhibitors, counter-screen for NPY-Y2 potentiator project, cell-based, HEK293-CNG parental, membrane potential fluorescence | isoproterenol cAMP | shares compounds with NPY-Y2 PAM-ag | inhibition, % at 3.6 µM | actives 32% (n = 450);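 active = inhibition above the control-well mean plus 3 SD of those wells, cut at about 22% in these data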;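 note: 0% = DMSO with isoproterenol and 100% = DMSO without isoproterenol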
NPY-Y2 ag 2: NPY-Y2 direct agonists, counter-screen for NPY-Y2 potentiator project, cell-based, fluorescence; AID 1710, 2009; HEK293 Y2/CNGC cells, membrane potential fluorescence, agonist mode; actives 56% (n = 450); shares compounds with NPY-Y2 PAM-ag; activation, % at 3.6 µM;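 active = activation above the mean of solvent-only control wells plus 3 SD, cut at about 10% in these data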;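 note: cells stimulated by isoproterenol with no NPY added so direct agonism is tested; 0% = DMSO with isoproterenol alone and 100% = NPY at EC100 plus isoproterenol; agonism lowers probe fluorescence through less cAMP and CNG channel opening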
* = called active by the depositor.

What do the screens show for `COC(=O)c1[nH]c2ccc(Br)cc2c1NC(=O)CN1CCN(C2CCCCC2)CC1`?
NPY Y2 blocker: 13.4; NPY-Y2 PAM-ag: 33.3*; S1P4 antag: -8.8; NPY-Y1 PAM-ag: 30.4; NPY-Y1 antag: 5.6; S1P4 agonist: -1.6; NPY-Y2 pot conf: 42.7*; NPY-Y1 potentiator: 57.3*; NPY-Y1 agonist 2: 28.2*; CNGC inh: 49.4*; NPY-Y2 ag 2: 33.1*

What do the screens show for `CCOP(=O)(OCC)C(Nc1ccccc1)c1ccccc1C(F)(F)F` (centres undefined)?
NPY-Y2 PAM-ag: 0.0; S1P4 antag: -12.2; NPY-Y1 PAM-ag: 9.7; S1P4 agonist: 0.9

How did CCCN1C2CCCC1CC(NC(=O)Nc1ccc(C(C)C)cc1)C2 (centres undefined) do in these assays?
NPY Y2 blocker: -0.1; NPY-Y2 PAM-ag: 34.4*; S1P4 antag: -14.8; NPY-Y1 PAM-ag: 13.5; NPY-Y1 antag: -7.1; S1P4 agonist: -3.2; NPY-Y2 pot conf: 22.0; NPY-Y1 potentiator: 30.1; NPY-Y1 agonist 2: 19.1*; CNGC inh: 28.2*; NPY-Y2 ag 2: 24.4*

How did COc1ccc2occ(C(=O)c3coc4ccc(O)c(CN(C)C)c34)c2c1 do in these assays?
NPY Y2 blocker: 4.7; NPY-Y2 PAM-ag: -47.5; S1P4 antag: 8.0; NPY-Y1 PAM-ag: -43.2; NPY-Y1 antag: 11.0; S1P4 agonist: -0.7

How did O=C(c1ccc(F)cc1F)C1CCN(c2ccc([N+](=O)[O-])cn2)CC1 do in these assays?
NPY-Y2 PAM-ag: 46.2*; S1P4 antag: 1.0; NPY-Y1 PAM-ag: 31.3; S1P4 agonist: 0.6; NPY-Y2 pot conf: 7.6; NPY-Y1 potentiator: -4.4; NPY-Y1 agonist 2: 8.1; CNGC inh: 7.6; NPY-Y2 ag 2: 11.8*

What do the screens show for `COc1ccc(S(=O)(=O)Nc2ccc(S(=O)(=O)Nc3ccc(F)cc3)cc2)cc1C`?
NPY Y2 blocker: -5.3; NPY-Y2 PAM-ag: 33.8*; S1P4 antag: 10.7; NPY-Y1 PAM-ag: 30.4; NPY-Y1 antag: -7.1; S1P4 agonist: -3.7; NPY-Y2 pot conf: 24.8; NPY-Y1 potentiator: 37.4; NPY-Y1 agonist 2: 26.9*; CNGC inh: 22.5*; NPY-Y2 ag 2: 21.1*

Results for Cc1ccc([N+](=O)[O-])cc1N(CC(=O)Nc1ccc(S(=O)(=O)Nc2cccc(C(F)(F)F)c2)cc1)S(C)(=O)=O ?
NPY Y2 blocker: -7.4; NPY-Y2 PAM-ag: 44.6*; S1P4 antag: 14.7; NPY-Y1 PAM-ag: 25.1; NPY-Y1 antag: -14.7; S1P4 agonist: 1.2; NPY-Y2 pot conf: 43.3*; NPY-Y1 potentiator: 63.7*; NPY-Y1 agonist 2: 57.8*; CNGC inh: 50.6*; NPY-Y2 ag 2: 53.2*

Results for Cc1nn(Cc2ccc(Cl)cc2)c(C)c1NC(=O)CSc1n[nH]c(C)c1[N+](=O)[O-] ?
NPY Y2 blocker: 0.7; NPY-Y2 PAM-ag: 28.6*; S1P4 antag: -8.8; NPY-Y1 PAM-ag: 8.9; NPY-Y1 antag: -3.5; S1P4 agonist: 1.5; NPY-Y2 pot conf: 13.3; NPY-Y1 potentiator: 16.1; NPY-Y1 agonist 2: 15.6; CNGC inh: 19.4; NPY-Y2 ag 2: 26.5*

Results for Cc1cc(=O)oc2cc3c(cc12)OCCO3 ?
NPY Y2 blocker: 1.2; NPY-Y2 PAM-ag: -0.7; S1P4 antag: -13.0; NPY-Y1 PAM-ag: 11.2; NPY-Y1 antag: -1.8; S1P4 agonist: -0.3

How did COc1ccc(N=c2cc(-c3ccc(OC)cc3)oc3ccccc23)cc1 do in these assays?
NPY Y2 blocker: 3.4; NPY-Y2 PAM-ag: 29.6*; S1P4 antag: 3.6; NPY-Y1 PAM-ag: 31.2; NPY-Y1 antag: -2.4; S1P4 agonist: -0.4; NPY-Y2 pot conf: 51.8*; NPY-Y1 potentiator: 73.5*; NPY-Y1 agonist 2: 61.1*; CNGC inh: 52.7*; NPY-Y2 ag 2: 54.4*

What do the screens show for `N=C(c1cccc([N+](=O)[O-])c1)N1CCCCC1`?
NPY-Y2 PAM-ag: -0.6; S1P4 antag: -19.6; NPY-Y1 PAM-ag: 5.7; NPY-Y1 antag: -1.6; S1P4 agonist: 0.5

How did COc1ccc(N(C(=O)Cn2nnc(-c3ccccc3F)n2)C(C(=O)NCC2CCCO2)c2ccc(Cl)cc2)cc1 (centres undefined) do in these assays?
NPY-Y2 PAM-ag: -5.8; S1P4 antag: -2.8; NPY-Y1 PAM-ag: 9.1; NPY-Y1 antag: 2.5; S1P4 agonist: 0.3

What do the screens show for `CN(C)C=Nc1ncc2c3ccccc3n(CCN(C)C)c2c1C#N`?
NPY Y2 blocker: 1.6; NPY-Y2 PAM-ag: 100.8*; S1P4 antag: -15.3; NPY-Y1 PAM-ag: -36.8; NPY-Y1 antag: -3.3; S1P4 agonist: 0.3; NPY-Y2 pot conf: -7.2; NPY-Y1 potentiator: -11.3; NPY-Y1 agonist 2: -22.5; CNGC inh: -11.6; NPY-Y2 ag 2: -14.6

Results for COc1ccc(NC(=O)Cc2ccccc2)cn1 ?
NPY-Y2 PAM-ag: -0.3; S1P4 antag: 6.0; NPY-Y1 PAM-ag: 9.3; NPY-Y1 antag: 1.7; S1P4 agonist: -0.1

Results for CC1(C)C([N+](=O)[O-])C(c2ccc(F)cc2)NC(c2ccc(F)cc2)C1[N+](=O)[O-] (centres undefined) ?
NPY-Y2 PAM-ag: -14.4; S1P4 antag: 12.3; NPY-Y1 PAM-ag: -9.2; S1P4 agonist: -1.1

How did Cc1cccc(OCc2nnc(SCC(=O)O)n2Cc2ccccc2)c1 do in these assays?
NPY-Y2 PAM-ag: -4.9; S1P4 antag: 12.2; NPY-Y1 PAM-ag: -0.3; NPY-Y1 antag: 9.6; S1P4 agonist: -0.1

What do the screens show for `NC(=O)c1ccc2nc(NC(=O)c3ccc(N)cc3)sc2c1`?
NPY-Y2 PAM-ag: 30.8*; S1P4 antag: 5.7; NPY-Y1 PAM-ag: 23.5; NPY-Y1 antag: -4.6; S1P4 agonist: -1.8; NPY-Y2 pot conf: 10.8; NPY-Y1 potentiator: 13.7; NPY-Y1 agonist 2: 17.6*; CNGC inh: 15.6; NPY-Y2 ag 2: 18.2*

What do the screens show for `CC(C)(C)N(Cc1cc2ccccc2[nH]c1=O)C(=O)c1cccnc1`?
NPY Y2 blocker: -0.7; NPY-Y2 PAM-ag: 85.0*; S1P4 antag: 8.6; NPY-Y1 PAM-ag: 13.8; NPY-Y1 antag: -2.1; S1P4 agonist: -0.6; NPY-Y2 pot conf: -0.6; NPY-Y1 potentiator: -0.2; NPY-Y1 agonist 2: 0.0; CNGC inh: 1.0; NPY-Y2 ag 2: 0.6

How did COCCCNC(=O)C1CCC(CNS(=O)(=O)c2ccc(C)cc2)CC1 (centres undefined) do in these assays?
NPY-Y2 PAM-ag: 4.7; S1P4 antag: 0.9; NPY-Y1 PAM-ag: -3.6; NPY-Y1 antag: 1.9; S1P4 agonist: 1.1

High-throughput results as filed in PubChem.
